Data reported in ChEMBL document CHEMBL2010655, “Chemical constituents from the aerial parts of Aster koraiensis with protein glycation and aldose reductase inhibitory activities” (J Nat Prod, 2012).

Key:
[1] = molecular target: Aldo-keto reductase family 1 member B1 (Rattus norvegicus, UniProt P07943); test: Inhibition of Sprague-Dawley rat lens aldose reductase
[2] = Inhibition of advanced glycation end-products formation after 14 days by spectrofluorimetry; assay type: physicochemical
Outline: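 Glycation end-product formation measured by an established literature method. Fluorescent reaction products read spectrofluorometrically after a 14-day incubation. Aminoguanidine served as the positive control. Triplicate experiments, reported as mean ± SD. IC50 calculated from the dose–inhibition curve.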

IC50 [1] [µM]	IC50 [2] [µM]	SMILES
0.32	9	O=c1c(O[C@@H]2OC[C@H](O)[C@H](O)[C@H]2O)c(-c2ccc(O)c(O)c2)oc2cc(O)cc(O)c12 [GUAJAVERIN]
–	> 50	CC(/C=C1\SC(=S)N(CC(=O)O)C1=O)=C\c1ccccc1
> 30	> 50	CC[C@H](CC[C@@H](C)[C@H]1CC[C@H]2[C@@H]3CC=C4C[C@@H](O[C@@H]5O[C@H](CO)[C@@H](O)[C@H](O)[C@H]5O)CC[C@]4(C)[C@H]3CC[C@]12C)C(C)C [SITOGLUSIDE]
> 30	> 50	C/C=C/C#CC#CCCCO[C@@H]1O[C@H](CO)[C@@H](O)[C@H](O)[C@H]1O
> 30	> 50	CC1=CC[C@@H](O)[C@]2(C)[C@@H](OC(=O)/C=C/c3ccc(O)cc3)C[C@@H](C(C)C)[C@@H](O[C@@H]3O[C@H](CO)[C@@H](O)[C@H](O)[C@H]3O)[C@@H]12
> 30	> 50	C=CCCCCC/C=C/[C@H](O)C#CC#C[C@@H](O)[C@H](C)O [GYMNASTERKOREAYNE E]
12.1	> 50	COc1cc(-c2oc3cc(O)cc(O)c3c(=O)c2O[C@@H]2O[C@H](CO[C@@H]3O[C@@H](C)[C@H](O)[C@@H](O)[C@H]3O)[C@@H](O)[C@H](O)[C@H]2O)ccc1O [NARCISSIN]
2.3	6.4	O=C(/C=C/c1ccc(O)c(O)c1)O[C@H]1[C@H](O)C[C@](O)(C(=O)O)C[C@H]1OC(=O)/C=C/c1ccc(O)c(O)c1
> 30	> 50	C=CCc1ccc(O[C@@H]2O[C@H](CO)[C@@H](O)[C@H](O)[C@H]2O)c(OC)c1 [CITRUSIN C]
> 30	> 50	CC1=CC[C@H](O)[C@]2(C)[C@H]1[C@@H](O[C@@H]1O[C@H](CO)[C@@H](O)[C@H](O)[C@H]1O)[C@H](C(C)(C)O)C[C@H]2OC(=O)/C=C/c1ccc(O)cc1
> 30	> 50	C=C(CO[C@@H]1O[C@H](CO)[C@@H](O)[C@H](O)[C@H]1O)[C@H]1Oc2cc(C(C)=O)c(O)cc2[C@@H]1OC
0.95	> 50	O=C(/C=C/c1ccc(O)c(O)c1)O[C@@H]1C[C@](O)(C(=O)O)C[C@@H](O)[C@H]1O [CHLOROGENIC ACID]
9.3	44.4	COc1cc(-c2oc3cc(O)cc(O)c3c(=O)c2O[C@@H]2O[C@H](CO)[C@@H](O)[C@H](O)[C@H]2O)ccc1O (stereo in doubt; 7)
4.4	9.2	O=c1c(O[C@@H]2O[C@H](CO)[C@@H](O)[C@H](O)[C@H]2O)c(-c2ccc(O)c(O)c2)oc2cc(O)cc(O)c12 [ISOQUERCETIN]
–	6.6	O=C(/C=C/c1ccc(O)c(O)c1)O[C@@H]1C[C@](O)(C(=O)O)C[C@@H](OC(=O)/C=C/c2ccc(O)c(O)c2)[C@H]1O
11.3	> 50	C[C@@H]1O[C@@H](OC[C@H]2O[C@@H](Oc3c(-c4ccc(O)cc4)oc4cc(O)cc(O)c4c3=O)[C@H](O)[C@@H](O)[C@@H]2O)[C@H](O)[C@H](O)[C@H]1O [NICOTIFLOROSIDE]

SMILES	IC50 [1] [µM]	IC50 [2] [µM]
C/C=C/C#CC#C[C@H](O)CCO [GYMNASTERKOREAYNE A]	> 30	> 50
CC[C@H](/C=C/[C@@H](C)[C@H]1CC[C@H]2C3=CC[C@H]4C[C@@H](O)CC[C@]4(C)[C@H]3CC[C@]12C)C(C)C	> 30	> 50
N=C(N)NN [PIMAGEDINE]	> 30	966
